Results on 6 molecules are retold here after ChEMBL document CHEMBL1137814, “Bitungolides A-F, new polyketides from the Indonesian sponge Theonella cf. swinhoei” (J Nat Prod, 2002).

Calls of active or inactive are those of the source. The calls are words filed in the database; no cut-off is given here.

Series [1] deals with brain. Description: Induction of actin assembly in bovine brain cells by turbidimetric assay. It is filed as cell-based. Conditions: Bos taurus.
In series [2] the test system is brain. Description: Induction of microtubule assembly in bovine brain cells by turbidimetric assay. It is filed as cell-based. Conditions: Bos taurus. An outline of the steps:
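Turbidity assay: microtubule protein at 2.0 mg/mL in Mes buffer incubated at 37 °C. Absorbance at 350 nm followed over time.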

Series [3] deals with Dual specificity protein phosphatase 3 (Homo sapiens) (UniProt P51452). Briefly: Inhibition of VHR expressed in Escherichia coli BL21([…]). An outline of the steps:
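VHR dual-specificity phosphatase overexpressed in E. coli BL21(DE3). Assays run in triplicate. Compounds tested at 100 µg/mL (some at 30 µg/mL). References were tautomycin at 30 ng/mL and RK-682 at 10 µg/mL.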

The nature of series [4]: Cytotoxicity against rat 3Y1 cells at 10 ug/ml by flow cytometry. The series is classed as cell-based. Summed up:
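Rat normal fibroblast 3Y1 cells grown in Dulbecco's modified MEM with 10% fetal calf serum, humidified 5% CO2. Cell-cycle progression after treatment assessed by flow cytometry.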
(In general: In flow cytometry, cells or beads pass a laser one at a time.)

Another series relates to 3Y1 cell line. Description: Induction of morphological changes in rat 3Y1 cells by indirect immunofluorescence technique. It is filed as functional, cell-based. An outline of the steps: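 3Y1 rat fibroblasts cultured in DMEM plus 10% fetal calf serum under humidified 5% CO2. Cytoskeletal changes after treatment visualized by indirect immunofluorescence microscopy.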
The species named for another series is Homo sapiens. Description: Inhibition of PP2A from human red blood cells. An outline of the steps: (§1)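 PP1 (rabbit skeletal muscle) and PP2A (human red blood cells), commercial enzymes. In vitro assays run in duplicate. Compounds tested at 10 µg/mL, with tautomycin at 30 ng/mL as reference.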
The species named for the next series is Oryctolagus cuniculus. Description: Inhibition of rabbit muscle PP1. Summed up: as §1
A short description of series [5]: Inhibition of PTP-S2. Summed up: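 PTP-S2 overexpressed in E. coli BL21(DE3). Phosphatase assays run in triplicate. Compounds tested at 10 µg/mL, with tautomycin at 30 ng/mL as reference.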

Dual specificity protein phosphatase 3 (Homo sapiens), sequence (P51452 whole entry, looked up): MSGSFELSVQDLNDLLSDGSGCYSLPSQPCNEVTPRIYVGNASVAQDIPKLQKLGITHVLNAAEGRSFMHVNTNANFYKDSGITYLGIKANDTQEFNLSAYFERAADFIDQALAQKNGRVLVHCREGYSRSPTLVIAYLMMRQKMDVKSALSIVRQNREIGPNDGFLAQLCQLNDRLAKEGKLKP

`CC[C@@H]1C=CC(=O)O[C@@H]1[C@H](C)C[C@@H](C)[C@@H](O)C[C@H](O)/C=C\C=C/c1cccc(O)c1Cl` [BITUNGOLIDE A]: the outcome (in the series on brain [1]; with brain [2]; in series [3]; in the series on 3Y1 cell line; in the series filed under Homo sapiens; in the series listed under Oryctolagus cuniculus) was inactive. Also, in series [5], the outcome was inactive. Moreover, the result in series [4] was Active.

`CC[C@@H]1C=CC(=O)O[C@@H]1[C@H](C)C[C@@H](C)[C@@H](O)C[C@H](O)/C=C/C=C/c1cccc(O)c1Cl` [BITUNGOLIDE B]: the result (in the series with brain [1]; in the series on brain [2]; in series [3]; in the series with 3Y1 cell line; in the series filed under Homo sapiens; in the series filed under Oryctolagus cuniculus) was inactive. For the same molecule, in series [5], the result was inactive. The result in series [4] was Active.

With `CC[C@@H]1C=CC(=O)O[C@@H]1[C@H](C)C[C@@H](C)[C@@H](O)C[C@H](O)/C=C\C=C\c1cccc(O)c1Cl` [BITUNGOLIDE C], the outcome (with brain [1]; in the series with brain [2]; in series [3]; in the series with 3Y1 cell line; in the series filed under Homo sapiens; in the series listed under Oryctolagus cuniculus) was inactive. For the same molecule, the result in series [5] was inactive. Moreover, in series [4], the result was Active.

For the molecule `CC[C@@H]1C=CC(=O)O[C@@H]1[C@H](C)C[C@@H](C)[C@@H](O)C[C@H](O)/C=C/C=C\c1cccc(O)c1Cl` [BITUNGOLIDE D], the outcome (with brain [1]; with brain [2]; in series [3]; in the series on 3Y1 cell line; in the series filed under Homo sapiens; in the series listed under Oryctolagus cuniculus) was inactive. For the same molecule, the outcome in series [5] was inactive. The result in series [4] was Active.

With `CC[C@@H]1C=CC(=O)O[C@@H]1[C@H](C)C[C@@H](C)[C@@H](O)C[C@H](O)/C=C/C=C/c1ccccc1` [BITUNGOLIDE E], the outcome (in the series on brain [1]; in the series on brain [2]; in series [3]; with 3Y1 cell line; in the series filed under Homo sapiens; in the series listed under Oryctolagus cuniculus) was inactive. In series [5], the result was inactive. In addition, the result in series [4] was Active.

As to `CC[C@@H]1C=CC(=O)O[C@@H]1[C@H](C)CC[C@@H](O)C[C@H](O)/C=C/C=C/c1ccccc1` [BITUNGOLIDE F], the outcome (in the series with brain [1]; in the series on brain [2]; in series [3]; with 3Y1 cell line; in the series filed under Homo sapiens; in the series listed under Oryctolagus cuniculus) was inactive. Further, in series [5], the result was inactive. For the same molecule, the outcome in series [4] was Active.
